Measurements of several laboratories.
Target: Cytochrome P450 1A2 (CYP1A2, Homo sapiens, UniProt P05177)
Observed: enzyme activity
Mode: inhibitor

Structure (SMILES) | method | host | matrix | time | pH | quantity | value
NS(=O)(=O)NCCNc1nonc1C(=NO)Nc1ccc(F)c(Br)c1 | fluorescence |  |  |  |  | IC50 | > 10 µM
CCCN(CCC)CCc1cccc2c1CC(=O)N2 | fluorescence |  |  |  |  | IC50 | 540 µM
C#Cc1ccc2c(=O)cc(-c3ccccc3)oc2c1 |  |  |  | 6 min | pH 7.6 | Ki | 0.52 µM
COc1ccc2cc3[n+](cc2c1OC)CCc1cc2c(cc1-3)OCO2 |  |  |  |  |  | IC50 | > 10 µM
Nc1nc(N)c2nc(CNc3cccc4ccccc34)cnc2n1 | luciferase |  |  |  |  | IC50 | 72.4 µM
COc1ccc2c(Cc3ccccc3F)c3n(c(=O)c2c1OC)CCc1cc2c(cc1-3)OCO2 |  |  |  |  |  | IC50 | > 10 µM
CC(CN1c2ccccc2Sc2ccccc21)N(C)C (stereo not drawn) | fluorescence |  |  |  |  | IC50 | 1 µM
Cc1cc2c(F)c(Oc3ncnn4cc(OC[C@@H](C)O)c(C)c34)ccc2[nH]1 | fluorescence |  |  | 15 min |  | IC50 | 44.5 µM
C#Cc1ccc2cc(-c3ccccc3)c(=O)oc2c1 |  |  |  | 6 min | pH 7.6 | Ki | 2.97 µM
C=CC(=O)Nc1cc(Nc2nccc(Nc3cc(Cl)c(F)cc3C(C)(C)O)n2)c(OC)cc1N1CC[C@@H](N(C)C)C1 |  | human | liver microsomes |  |  | IC50 | > 30 µM
Cc1ccc2nc(-c3ccccc3)c(CNc3ccc(F)cc3)n2c1 |  |  |  |  |  | IC50 | 1.8 µM
CCCCCNC(=N)N/N=C/c1c[nH]c2ccc(OC)cc12 | fluorescence |  |  |  |  | IC50 | 347 µM
